Source: the RNAGym collection of RNA variant scans (doi:10.1126/science.aae0568)
Fewer inactive variants are shown than the library holds.

B1: tRNA (parent)
chain: GUUCCGUUGGCGUAAUGGUAACGCGUCUCCCUCCUAAGGAGAAGACUGCGGGUUCGAGUCCCGUACGGAACG

Variants of: B1
Assay: yeast fitness relative to wild type (ratio to wild type); higher = fitter; tRNA-Arg(CCU), competitive growth, 37 C, YPD
In short: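 Genotype frequency changes were the basis for Darwinian fitness relative to wild type. The frequencies came from 100-nucleotide paired-end sequencing of gene amplicons from the start population and each end population of pooled yeast strains with tRNA-Arg(CCU) gene variants at the native locus. Competition ran in YPD at 37°C for 24 hours in six replicates, genotypes needed ≥ 100 starting reads, and estimates < 0.5 were set to 0.5.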

Variant | yeast fitness
U3A G51A A65G A69U | 1.03
U3A A20C A21G | 0.679
U3A U7G A14U G25A G41C C46U | ≤ 0.5
U3A C24A C30U C62U | ≤ 0.5
U3A C30G C55U A70U | ≤ 0.5
U3A C27U | 0.853
U3A G12A | 0.826
U3A G12C | 0.635
U3A G6U G12C C22A | ≤ 0.5
U3A A21G U35A A40U U54C | ≤ 0.5
U3A G41C C55U | ≤ 0.5
U3A U16C A20C | ≤ 0.5
U3A C4G A42G | ≤ 0.5
U3A U7G A14U G25A G41C C46U C61A | 0.519
U3A G44A C55U | ≤ 0.5
U3A C4U G67C | 0.624
U3A G17A C22U U35C A65G | ≤ 0.5
U3A C11G G41C G58C | 0.733
U3A A14G G23C | 0.716
U3A C5A G6C C11U A15G U16A U26G C60G C61U | ≤ 0.5
U3A G67C | 0.827
U2G U7C A69U | ≤ 0.5
U3A A15C U16A U35A G52C C55A | ≤ 0.5
U3A G9C A20G C29A G56A G67U | ≤ 0.5

Variant | yeast fitness
U2G U13A C22U | 0.579
U3A C4G A43G U47C | ≤ 0.5
U3A G25C | 1.03
U3A G12C U13C C49U G56C | ≤ 0.5
U3A C4A G18C C34U A36G G63C | ≤ 0.5
U3A G39A C55U U59G G68C | ≤ 0.5
U2G U59C C66A G67A | ≤ 0.5
U2G G52A | 0.774
U3A G52A | 0.764
U3A G12A A15G C24U A45U | ≤ 0.5
U3A G12A C24U A45U | ≤ 0.5
U3A A14U C46G | ≤ 0.5
U3A G68A | 0.854
U3A A65G | 0.899
U3A A65U | 0.704
U2G G56A | 0.896
U3A A40C C62U | 0.548
U3A A15C U35A G52C C55A | ≤ 0.5
U3A U7C A15U G23C C27U G52A | ≤ 0.5
U3A C24A C34U U54G | ≤ 0.5
U3A C5U A42G C46G | ≤ 0.5
U3A G56A | 1.02
U3A G56C | 0.716
U3A C30U U59A A69C | ≤ 0.5

Variant | yeast fitness
U3A U16C C46U | 0.631
U3A G10C A36U A40C A57G C60G | ≤ 0.5
U3A G18A U19C C27G C61A U64G | ≤ 0.5
U2G U47G | 0.546
U3A C11G A14C C24G C62U A65G | 0.595
U3A C4G G6A U26G C66U | ≤ 0.5
U3A C46G C49U G56C | 0.734
U3A G9A A14C | 0.551
U3A C31G A43U | 0.597
U2G U16A | 1.15
U2G U16C | 0.969
U3A G12A U19A U64C | ≤ 0.5
U3A A43C | 0.883
U3A A43U | 0.929
U3A C27G C31U C33U A42C A70U | ≤ 0.5
U3A C4G G9A C11G A45U | ≤ 0.5
U3A A20U A45U G58C G67C | ≤ 0.5
U3A A42U | 0.846
U2G G51C | 0.543
U2G U13A C60U | 0.816
U3A C62U U64C | 0.77
U3A C5A | 0.806
U3A C31G A40U G41U | ≤ 0.5
U3A G6A G25C A43C | 0.614

Variant | yeast fitness
U3A C46G | 0.982
U3A A14U C60U C62U A70G | 0.651
U3A C4U U8A G10A A21G C49G A57G G67U | 0.655
U3A C27A C30G G39A | ≤ 0.5
U3A C11G C31G A65G | ≤ 0.5
U3A A42C A65U C66U G67C | 0.569
U3A A15U G23C C27U G52A C66U | ≤ 0.5
U3A A42G G52C A57G | ≤ 0.5
U3A U13G U47C A70C | ≤ 0.5
U3A A14C A37C C49U | ≤ 0.5
U3A C30U G67A | 0.553
U3A C27G A43C | ≤ 0.5
U3A A20G C22U | 0.584
U2G U64A | 0.776
U3A G17C A20C U28A | ≤ 0.5
U3A C11U A20G | 0.654
U3A A20G C55G C61U | ≤ 0.5
U3A A14C C24G C33G | ≤ 0.5
U3A C5G C24A C30U A70G | ≤ 0.5
U2G U13C A21G U35A C55U A70G | ≤ 0.5
U2G U8A G23A U26G A43G | 0.576
U3A A14C A21C G41A G44C U47C C49U G56A | ≤ 0.5
U2G U35G A45G C49G U59C C60U A69C | 0.618
U3A G12A U19A C60A A70C | 0.569

Variant | yeast fitness
U2G G52C C61G | ≤ 0.5
U3A C11A C33U G68C | ≤ 0.5
U3A C34U G56C | ≤ 0.5
U3A C24G C33G C55U | ≤ 0.5
U2G U7G U26A C49U A65U | ≤ 0.5
U3A C49U | 0.954
U3A C49A | 0.609
U3A C49G | 0.792
U2G U32C A40G | ≤ 0.5
U3A C24G C29A G50C A57C | ≤ 0.5
U3A C30G A45G C46G G52C G68C | ≤ 0.5
U3A G9A U19A G44C G68C | ≤ 0.5
U3A A20U C31G | 0.535
U3A C27U G67U | 0.606
U3A A40C C60U C62G | ≤ 0.5
U2G U3C A21C | ≤ 0.5
U3A G51A | 0.765
U3A U16C C33G C66G | 0.664
U3A A14C A20C U28A C29G U32C G39A A70C | ≤ 0.5
U3A C4U C5U G48C C49A G67C A70U | 0.663
U3A A36U | 0.681
U3A C4G U8A C49G | ≤ 0.5
U3A A57U | 0.754
U3A A57G | 0.776

Variant | yeast fitness
U3A G9A C62G C66G | ≤ 0.5
U3A G10C A36U A40C C60G | 0.569
U2G U7C C29G C60A | ≤ 0.5
U3A G12C G58A C66U | ≤ 0.5
U2G G63A | 0.876
U2G U28A C29G G51A G56A G67C | ≤ 0.5
U3A A21C C33U U35A G51C G68C A70U | 0.564
U3A G9A C29G | 0.585
U3A A14U A20C | ≤ 0.5
U3A A15G C24A | ≤ 0.5
U3A A21C G25U A43C C61G C62U | ≤ 0.5
U3A U7G C29G C49U | ≤ 0.5
U2G U28G G51C U64A C66U A69C | ≤ 0.5
U3A C5A G17A C22U C66U | 0.531
U3A A37C G44C A45U | ≤ 0.5
U3A C46G A70C | 0.715
U3A A20U A42C C55G | ≤ 0.5
U3A C31U A57U | 0.598
U3A C4U C61G G63C | ≤ 0.5
U3A U7C C11U U13C C31A | ≤ 0.5
U2G U7C C55U C62G C66A | ≤ 0.5
U3A C24U U32C | 0.513
U3A G25C U47A | 0.547
U3A | 1

Variant | yeast fitness
U3A G9C A20G A40G U64C | ≤ 0.5
U3A C30U G56A | ≤ 0.5
U3A A69U | 0.999
U2G U8C C22U C24G U32C A37G A69G A70G | ≤ 0.5
U3A A14G A15G A20U A37G G41A C62U C66U | ≤ 0.5
U3A G44A | 0.807
U3A C4U U7A C24U A70G | ≤ 0.5
U3A C4U U7A C24U A70U | ≤ 0.5
U3A C11G G12A C22U | ≤ 0.5
U3A A14C A37C U47A | ≤ 0.5
U3A A70G | 1
U3A C24G C31U G52C | ≤ 0.5
U2G U28C | 0.825
U2G U28A | 0.645
U3A C34A C49U C55G | ≤ 0.5
U3A A14C | 0.567
U3A G17C A20C U28A C46A C61A | ≤ 0.5
U3A G56C G67C | 0.573
U3A C11A | 0.607
U3A C11G | 0.643
U3A A37C C61A | ≤ 0.5
U3A G9A A14C C55G | ≤ 0.5
U3A G6A G12A A20G C22G U26A G48C G68U | ≤ 0.5
